Where a name gives a salt, the structure may show the parent alone. Read-outs that look alike come from different tables or passages of the source.
Experiments:
full NCI 60 cell panel [1] = conditions: for TGI MG-MID (mean TGI) / GI50: calculated panel mean, 48 h exposure; for GI50: read-out: GI50 MG-MID (mean GI50)
Akt = assay: Western blotting of Akt phosphorylation in MCF-7 cells; type: cell-based, human; conditions: 5 μM, 20 h
Summary of the method: (§1)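 MCF-7 cells treated 20 h, then collected in 20 mM HEPES pH 7.5 with 5 mM DTT, 2 mM EDTA, 0.1% CHAPS, 0.1% Triton X-100 and protease inhibitors, and freeze-thawed twice. Extracts run on SDS-PAGE at 80 μg protein/lane and immunoblotted for total and phosphorylated ERK1/2 and Akt, p53, p21 and β-actin. Blots representative of at least three experiments.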

p53 = assay: Western blotting of p53 in MCF-7 cells; type: cell-based, human; conditions: 5 μM; for p53 expression: 20 h
Colon = assay: NCI 60 cell panel, five-concentration assay, colon subpanel; type: cell-based; conditions: total growth inhibition; 48 h exposure
Renal = assay: NCI 60 cell panel, five-concentration assay, renal subpanel; type: cell-based; conditions: total growth inhibition; 48 h exposure
Leukemia = assay: NCI 60 cell panel, five-concentration assay, leukemia subpanel; type: cell-based; conditions: total growth inhibition; 48 h exposure
CNS = assay: NCI 60 cell panel, five-concentration assay, CNS subpanel; type: cell-based; conditions: total growth inhibition; 48 h exposure
ERK1/2 = assay: Western blotting of ERK1/2 phosphorylation in MCF-7 cells; type: cell-based, human; conditions: 5 μM, 20 h
Summary of the method: as §1

[2] = tested on: MCF-7 breast cancer cells; assay: Growth and death of MCF-7 cells; type: cell-based, human; conditions: 200 nM, viable cells counted daily
Summary of the method: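 MCF-7 cells grown in RPMI 1640 with 10% FBS and 2 mM L-glutamine at 37°C, 5% CO2. Plated at 2×10^4 cells/cm2; compound added 24 h later from 10 mmol/L DMSO working solutions, with DMSO-only controls. Cells harvested with 0.11% trypsin/0.02% EDTA and counted; viability by trypan blue exclusion. Treated vs control compared by Student t-test, P<0.05.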

Bax = Bax content in MCF-7 cells; type: cell-based, human
Summary of the method: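 MCF-7 cells seeded at 1×10^4 cells/cm2 on glass coverslips and treated. Then fixed in 3% p-formaldehyde, washed with 0.1 M glycine in PBS, and permeabilised in 70% ice-cold ethanol. Stained 1 h at room temperature with mouse monoclonal anti-Bax, then FITC anti-mouse IgG for 1 h, with propidium iodide for nuclei. Confocal imaging used sequential 488 and 568 nm excitation; image representative of three experiments.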

Breast = assay: NCI 60 cell panel, five-concentration assay, breast subpanel; type: cell-based; conditions: total growth inhibition; 48 h exposure
Melanoma = assay: NCI 60 cell panel, five-concentration assay, melanoma subpanel; type: cell-based; conditions: total growth inhibition; 48 h exposure
MCF-7 cells = assay: Cell cycle analysis of MCF-7 cells by flow cytometry; type: cell-based, human; conditions: 200 nM, 24 and 48 h
Ovarian = assay: NCI 60 cell panel, five-concentration assay, ovarian subpanel; type: cell-based; conditions: total growth inhibition; 48 h exposure
p21 = assay: Western blotting of p21 in MCF-7 cells; type: cell-based, human; conditions: 5 μM, 24 h
NSCLC = assay: NCI 60 cell panel, five-concentration assay, NSCLC subpanel; type: cell-based; conditions: total growth inhibition; 48 h exposure
Prostate = assay: NCI 60 cell panel, five-concentration assay, prostate subpanel; type: cell-based; conditions: total growth inhibition; 48 h exposure
[3] = tested on: female athymic nude mouse; conditions: in vivo, ip
full NCI 60 cell panel [4] = assay: cells; conditions: Homo sapiens, 48 h, read-out: GI50 MG-MID (mean GI50)

COc1cc2c(/C=C3/C(=O)Nc4cc(Cl)ccc43)c(Cl)n(C)c2cc1C [Compound 12]
CC50 (full NCI 60 cell panel [1]): 49 µM | TGI MG-MID (mean TGI) (full NCI 60 cell panel [1]): 3.80 µM | Akt phosphorylation (Akt): only slightly decreased | p53 expression (p53): caused a p53 increase | induction of p53 (densitometry) (p53; 24 h): threefold induction of p53 | TGI Colon (Colon): 0.95 µM | TGI Renal (Renal): 15.85 µM | TGI Leukemia (Leukemia): 1.74 µM | TGI CNS (CNS): 1.20 µM | ERK phosphorylation (ERK1/2): decreased ERK phosphorylation | effect on MCF-7 cell growth (total cell number) [2]: blocked MCF-7 cell growth within 48 h | cellular Bax by immunofluorescence microscopy (Bax; 5 μM, 24 h): considerable Bax accumulation | increase of Bax, densitometric analysis of Western blotting (Bax; n=3, data not shown): 2.8 times | TGI Breast (Breast): 5.62 µM | TGI Melanoma (Melanoma): 7.08 µM | cell cycle distribution: G2/M phase (MCF-7 cells): marked accumulation of MCF-7 cells in the G2/M phase | sub-G1 peak (apoptotic cells) (MCF-7 cells): a notable cell population was observed in a sub-G1-peak | TGI Ovarian (Ovarian): 2.34 µM | increase of p21 (densitometry) (p21): about 90% | TGI NSCLC (NSCLC): 11.48 µM

COc1cc2c(/C=C3/C(=O)N(C)c4ccc(O)cc43)c(Cl)n(C)c2cc1C [Compound 14]
CC50 (full NCI 60 cell panel [1]): 33.9 µM | TGI MG-MID (mean TGI) (full NCI 60 cell panel [1]): 3.39 µM | GI50 (full NCI 60 cell panel [1]): 100 nM | TGI Colon (Colon): 3.55 µM | TGI Renal (Renal): 4.27 µM | TGI Leukemia (Leukemia): 0.47 µM | TGI CNS (CNS): 1.74 µM | TGI Breast (Breast): 1.70 µM | TGI Prostate (Prostate): 3.16 µM | TGI Melanoma (Melanoma): 7.41 µM | TGI Ovarian (Ovarian): 11.75 µM | TGI NSCLC (NSCLC): 6.03 µM

COc1cc2c(cc1C)N(C)C(=O)/C2=C/c1c(Cl)n(C)c2cc(C)c(OC)cc12 [Compound 15]
CC50 (full NCI 60 cell panel [1]): 87.1 µM | TGI MG-MID (mean TGI) (full NCI 60 cell panel [1]): 52.48 µM | GI50 (full NCI 60 cell panel [1]): 14100 nM | TGI Colon (Colon): 83.18 µM | TGI Renal (Renal): 41.69 µM | TGI Leukemia (Leukemia): 56.23 µM | TGI CNS (CNS): 26.92 µM | TGI Breast (Breast): 36.31 µM | TGI Prostate (Prostate): 67.61 µM | TGI Melanoma (Melanoma): 67.61 µM | TGI Ovarian (Ovarian): 60.26 µM | TGI NSCLC (NSCLC): 69.18 µM

COc1cc2c(cc1C)N(C)C(=O)/C2=C/c1c(Cl)[nH]c2ccccc12 [Compound 16]
TGI MG-MID (mean TGI) (full NCI 60 cell panel [1]): 10.96 µM | GI50 (full NCI 60 cell panel [1]): 450 nM | p53 expression (p53): caused a p53 increase | maximum tolerated dose (MTD) [3]: 100 mg/kg | TGI Colon (Colon): 9.33 µM | TGI Renal (Renal): 12.88 µM | TGI Leukemia (Leukemia): 7.41 µM | TGI CNS (CNS): 7.59 µM | ERK phosphorylation (ERK1/2): decreased ERK phosphorylation | effect on MCF-7 cell growth (total cell number) [2]: initially decreased cell proliferation, however after 24 h, the cells recovered and started to grow | TGI Breast (Breast): 8.32 µM | TGI Prostate (Prostate): 21.38 µM | TGI Melanoma (Melanoma): 18.20 µM | TGI Ovarian (Ovarian): 11.75 µM | TGI NSCLC (NSCLC): 12.30 µM

CN(C)c1ccc2[nH]c(Cl)c(/C=C3/C(=O)Nc4ccc(Cl)cc43)c2c1 [Compound 18]
CC50 (full NCI 60 cell panel [1]): 38.9 µM | TGI MG-MID (mean TGI) (full NCI 60 cell panel [1]): 9.77 µM | TGI Colon (Colon): 7.24 µM | TGI Renal (Renal): 8.13 µM | TGI Leukemia (Leukemia): 17.78 µM | TGI CNS (CNS): 5.50 µM | TGI Breast (Breast): 9.12 µM | TGI Prostate (Prostate): 13.49 µM | TGI Melanoma (Melanoma): 11.22 µM | TGI Ovarian (Ovarian): 11.75 µM | TGI NSCLC (NSCLC): 10.00 µM

CN(C)c1ccc2[nH]c(Cl)c(/C=C3/C(=O)Nc4ccc(O)cc43)c2c1 [Compound 19]
TGI MG-MID (mean TGI) (full NCI 60 cell panel [1]): 29.51 µM | GI50 (full NCI 60 cell panel [1]): 4370 nM | TGI Colon (Colon): 20.42 µM | TGI Renal (Renal): 33.88 µM | TGI Leukemia (Leukemia): 13.49 µM | TGI CNS (CNS): 36.31 µM | TGI Breast (Breast): 33.88 µM | TGI Prostate (Prostate): 53.70 µM | TGI Melanoma (Melanoma): 25.70 µM | TGI Ovarian (Ovarian): 52.48 µM | TGI NSCLC (NSCLC): 31.62 µM

COc1ccc2c(c1)/C(=C\c1c(Cl)[nH]c3ccc(N(C)C)cc13)C(=O)N2 [Compound 20]
CC50 (full NCI 60 cell panel [1]): 49 µM | TGI MG-MID (mean TGI) (full NCI 60 cell panel [1]): 12.02 µM | GI50 (full NCI 60 cell panel [1]): 2290 nM | TGI Colon (Colon): 9.55 µM | TGI Renal (Renal): 13.80 µM | TGI Leukemia (Leukemia): 10.23 µM | TGI CNS (CNS): 7.94 µM | TGI Breast (Breast): 8.51 µM | TGI Prostate (Prostate): 19.05 µM | TGI Melanoma (Melanoma): 15.49 µM | TGI Ovarian (Ovarian): 15.14 µM | TGI NSCLC (NSCLC): 15.49 µM

CC[C@]1(O)C[C@H]2CN(CCc3c([nH]c4ccccc34)[C@@](C(=O)OC)(c3cc4c(cc3OC)N(C=O)[C@H]3[C@@](O)(C(=O)OC)[C@H](OC(C)=O)[C@]5(CC)C=CCN6CC[C@]43[C@@H]65)C2)C1 [Vincristine sulfate, reference compound]
TGI MG-MID (mean TGI) (full NCI 60 cell panel [1]): 10.00 µM | TGI Colon (Colon): 3.98 µM | TGI Renal (Renal): 19.95 µM | TGI Leukemia (Leukemia): 15.85 µM | TGI CNS (CNS): 6.31 µM | GI50 (full NCI 60 cell panel [4]): 200 nM | TGI Breast (Breast): 7.94 µM | TGI Prostate (Prostate): 6.31 µM | TGI Melanoma (Melanoma): 7.94 µM | TGI Ovarian (Ovarian): 19.95 µM | TGI NSCLC (NSCLC): 15.85 µM
